Test results published in ChEMBL document CHEMBL4145462, “Nitrogen-containing ecdysteroid derivatives vs. multi-drug resistance in cancer: Preparation and antitumor activity of oximes, oxime ethers and a lactam” (Eur J Med Chem, 2018).

Legend:
HeLa = experiment: Antiproliferative activity against human HeLa cells after 72 hrs by MTT assay; format: functional, cell-based
In short: (§1)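 Cells grown in MEM with 10% FCS, 1% non-essential amino acids and 1% penicillin-streptomycin. Seeded at 5000 cells/well, exposed to 0.1–30.0 µM compound for 72 h. MTT (5 mg/ml solution) was then added for 4 h, formazan dissolved in DMSO, and absorbance read at 545 nm. Cisplatin served as positive control. IC50 came from sigmoidal dose–response fits (log inhibitor vs normalized response, variable slope).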

SiHa = experiment: Antiproliferative activity against human SiHa cells after 72 hrs by MTT assay; format: functional, cell-based; in short: as §1
MDA-MB-231 = experiment: Antiproliferative activity against human MDA-MB-231 cells after 72 hrs by MTT assay; format: functional, cell-based; settings: MDA-MB-231, 72 h; in short: as §1
MCF7 = experiment: Antiproliferative activity against human MCF7 cells after 72 hrs by MTT assay; format: functional, cell-based; settings: MCF7, 72 h; in short: as §1
[1] = Cytotoxicity against mouse L5178 cells after 48 hrs by MTT assay; format: functional, cell-based; settings: L5178, 48 h
In short: (§2)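 Parental mouse lymphoma L5178 and the MDR line made by pHa MDR1/A retrovirus transfection, selected with 60 µg/L colchicine. Grown in McCoy's 5A with horse serum at 37°C, 5% CO2. 5 x 10^4 cells/well, serial compound dilutions, 48 h. MTT added to 0.5 mg/mL final for 4 h, then 10% SDS in 0.01 M HCl overnight, OD read at 540 and 630 nm. IC50 taken as median cytotoxic activity (Dm) from control lanes of checkerboard plates, n=2.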

[2] = Cytotoxicity against mouse L5178 cells expressing human ABCB1 after 48 hrs by MTT assay; format: functional, cell-based; settings: L5178, 48 h; in short: as §2
ABCB1 (P-glycoprotein) [3] = target: T1, ABCB1 (P-glycoprotein) (Homo sapiens, UniProt P08183); experiment: Inhibition of human ABCB1 expressed in mouse L5178 cells assessed as increase in rhodamine-123 accumulation at 2 uM after 10 mins by flow cytometric analysis relative to control; format: cell-based; settings: mouse L5178 cells expressing human ABCB1, probe rhodamine-123
T1 sequence (P08183 whole entry): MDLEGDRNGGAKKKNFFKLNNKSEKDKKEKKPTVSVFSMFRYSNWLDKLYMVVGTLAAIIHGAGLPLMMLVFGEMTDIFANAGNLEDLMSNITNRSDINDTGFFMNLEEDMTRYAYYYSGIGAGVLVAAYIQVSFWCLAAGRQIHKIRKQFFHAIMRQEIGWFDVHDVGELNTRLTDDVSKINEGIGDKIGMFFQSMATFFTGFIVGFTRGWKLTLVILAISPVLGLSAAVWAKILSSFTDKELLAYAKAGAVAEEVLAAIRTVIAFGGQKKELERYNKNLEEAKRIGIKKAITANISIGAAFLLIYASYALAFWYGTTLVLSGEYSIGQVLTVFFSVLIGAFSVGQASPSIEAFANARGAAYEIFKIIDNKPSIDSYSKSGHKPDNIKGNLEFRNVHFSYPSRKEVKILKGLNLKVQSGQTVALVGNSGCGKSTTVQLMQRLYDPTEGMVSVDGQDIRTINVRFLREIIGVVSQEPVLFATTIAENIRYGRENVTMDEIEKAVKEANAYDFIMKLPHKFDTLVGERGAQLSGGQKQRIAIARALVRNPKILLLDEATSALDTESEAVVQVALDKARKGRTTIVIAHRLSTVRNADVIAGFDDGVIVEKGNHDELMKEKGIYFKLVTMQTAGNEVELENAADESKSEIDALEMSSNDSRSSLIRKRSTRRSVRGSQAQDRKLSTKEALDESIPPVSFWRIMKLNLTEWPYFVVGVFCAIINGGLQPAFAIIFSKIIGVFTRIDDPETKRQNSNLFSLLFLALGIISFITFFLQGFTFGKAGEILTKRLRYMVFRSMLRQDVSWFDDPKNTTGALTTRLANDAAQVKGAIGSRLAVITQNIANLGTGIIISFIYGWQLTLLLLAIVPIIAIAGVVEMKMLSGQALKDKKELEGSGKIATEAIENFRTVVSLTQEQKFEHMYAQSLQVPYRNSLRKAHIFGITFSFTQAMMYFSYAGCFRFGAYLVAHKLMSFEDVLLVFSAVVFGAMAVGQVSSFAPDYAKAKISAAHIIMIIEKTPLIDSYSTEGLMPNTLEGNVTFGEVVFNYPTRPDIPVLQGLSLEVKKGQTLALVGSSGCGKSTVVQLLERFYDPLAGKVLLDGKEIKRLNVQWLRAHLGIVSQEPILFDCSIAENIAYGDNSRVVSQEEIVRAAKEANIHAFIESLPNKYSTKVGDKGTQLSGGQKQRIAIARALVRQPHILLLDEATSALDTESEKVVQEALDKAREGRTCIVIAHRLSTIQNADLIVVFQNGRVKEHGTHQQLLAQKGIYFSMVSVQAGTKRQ
In short: (§3)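 Cells at 2 × 10^6/mL were preincubated 10 min with compound. Rhodamine 123 then added to 5.2 µM final, 20 min at 37 °C. Cells washed twice in PBS, resuspended and read by flow cytometry. Percent inhibition was scaled between MDR-cell accumulation (0%) and parental L5178 accumulation (100%). Controls: 100 nM tariquidar (positive) and 2% DMSO (negative).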

ABCB1 (P-glycoprotein) [4] = target: T1, ABCB1 (P-glycoprotein); experiment: Inhibition of human ABCB1 expressed in mouse L5178 cells assessed as increase in rhodamine-123 accumulation at 20 uM after 10 mins by flow cytometric analysis relative to control; format: cell-based; settings: mouse L5178 cells expressing human ABCB1, probe rhodamine-123; in short: as §3
[5] = Synergistic cytotoxicity against mouse L5178 cells assessed as combination index at ED50 using 150:1 test compound to doxorubicin ratio after 48 hrs by MTT-based checkerboard microplate method; format: functional
In short: (§4)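 Checkerboard microplate combinations of compound with doxorubicin at constant molar ratios. 5 × 10^4 cells/well in McCoy's 5A, 48 h at 37°C, 5% CO2. MTT added to 0.5 mg/mL final for 4 h, SDS/HCl overnight, OD read at 540 and 630 nm. Combination indices derived per ratio for 50%, 75% and 90% growth inhibition by median-effect analysis.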

[6] = Synergistic cytotoxicity against mouse L5178 cells expressing human ABCB1 assessed as combination index at ED50 using 15:1 test compound to doxorubicin ratio after 48 hrs by MTT-based checkerboard microplate method; format: functional; in short: as §4
[7] = Synergistic cytotoxicity against mouse L5178 cells assessed as combination index at ED75 using 150:1 test compound to doxorubicin ratio after 48 hrs by MTT-based checkerboard microplate method; format: functional; in short: as §4
[8] = Synergistic cytotoxicity against mouse L5178 cells assessed as combination index at ED90 using 150:1 test compound to doxorubicin ratio after 48 hrs by MTT-based checkerboard microplate method; format: functional; in short: as §4
[9] = Synergistic cytotoxicity against mouse L5178 cells expressing human ABCB1 assessed as combination index at ED75 using 15:1 test compound to doxorubicin ratio after 48 hrs by MTT-based checkerboard microplate method; format: functional; in short: as §4
[10] = Synergistic cytotoxicity against mouse L5178 cells expressing human ABCB1 assessed as combination index at ED90 using 15:1 test compound to doxorubicin ratio after 48 hrs by MTT-based checkerboard microplate method; format: functional; in short: as §4
[11] = Synergistic cytotoxicity against mouse L5178 cells expressing human ABCB1 assessed as combination index at ED50 using 30:1 test compound to doxorubicin ratio after 48 hrs by MTT-based checkerboard microplate method; format: functional; in short: as §4
[12] = Synergistic cytotoxicity against mouse L5178 cells expressing human ABCB1 assessed as combination index at ED75 using 30:1 test compound to doxorubicin ratio after 48 hrs by MTT-based checkerboard microplate method; format: functional; in short: as §4
[13] = Synergistic cytotoxicity against mouse L5178 cells expressing human ABCB1 assessed as combination index at ED90 using 30:1 test compound to doxorubicin ratio after 48 hrs by MTT-based checkerboard microplate method; format: functional; in short: as §4
[14] = Synergistic cytotoxicity against mouse L5178 cells expressing human ABCB1 assessed as combination index at ED50 using 7.5:1 test compound to doxorubicin ratio after 48 hrs by MTT-based checkerboard microplate method; format: functional; in short: as §4
[15] = Synergistic cytotoxicity against mouse L5178 cells expressing human ABCB1 assessed as combination index at ED75 using 7.5:1 test compound to doxorubicin ratio after 48 hrs by MTT-based checkerboard microplate method; format: functional; in short: as §4
[16] = Synergistic cytotoxicity against mouse L5178 cells expressing human ABCB1 assessed as combination index at ED90 using 7.5:1 test compound to doxorubicin ratio after 48 hrs by MTT-based checkerboard microplate method; format: functional; in short: as §4
[17] = Synergistic cytotoxicity against mouse L5178 cells assessed as combination index at ED50 using 37.5:1 test compound to doxorubicin ratio after 48 hrs by MTT-based checkerboard microplate method; format: functional; in short: as §4
[18] = Synergistic cytotoxicity against mouse L5178 cells assessed as combination index at ED75 using 37.5:1 test compound to doxorubicin ratio after 48 hrs by MTT-based checkerboard microplate method; format: functional; in short: as §4
[19] = Synergistic cytotoxicity against mouse L5178 cells assessed as combination index at ED90 using 37.5:1 test compound to doxorubicin ratio after 48 hrs by MTT-based checkerboard microplate method; format: functional; in short: as §4
[20] = Synergistic cytotoxicity against mouse L5178 cells assessed as combination index at ED50 using 75:1 test compound to doxorubicin ratio after 48 hrs by MTT-based checkerboard microplate method; format: functional; in short: as §4
[21] = Synergistic cytotoxicity against mouse L5178 cells assessed as combination index at ED75 using 75:1 test compound to doxorubicin ratio after 48 hrs by MTT-based checkerboard microplate method; format: functional; in short: as §4
[22] = Synergistic cytotoxicity against mouse L5178 cells assessed as combination index at ED90 using 75:1 test compound to doxorubicin ratio after 48 hrs by MTT-based checkerboard microplate method; format: functional; in short: as §4
[23] = Synergistic cytotoxicity against mouse L5178 cells expressing human ABCB1 assessed as combination index at ED50 using 60:1 test compound to doxorubicin ratio after 48 hrs by MTT-based checkerboard microplate method; format: functional; in short: as §4
[24] = Synergistic cytotoxicity against mouse L5178 cells expressing human ABCB1 assessed as combination index at ED75 using 60:1 test compound to doxorubicin ratio after 48 hrs by MTT-based checkerboard microplate method; format: functional; in short: as §4
[25] = Synergistic cytotoxicity against mouse L5178 cells expressing human ABCB1 assessed as combination index at ED90 using 60:1 test compound to doxorubicin ratio after 48 hrs by MTT-based checkerboard microplate method; format: functional; in short: as §4
[26] = Synergistic cytotoxicity against mouse L5178 cells assessed as combination index at ED50 using 300:1 test compound to doxorubicin ratio after 48 hrs by MTT-based checkerboard microplate method; format: functional; in short: as §4
[27] = Synergistic cytotoxicity against mouse L5178 cells assessed as combination index at ED75 using 300:1 test compound to doxorubicin ratio after 48 hrs by MTT-based checkerboard microplate method; format: functional; in short: as §4
[28] = Synergistic cytotoxicity against mouse L5178 cells assessed as combination index at ED90 using 300:1 test compound to doxorubicin ratio after 48 hrs by MTT-based checkerboard microplate method; format: functional; in short: as §4
[29] = Synergistic cytotoxicity against mouse L5178 cells assessed as combination index at ED50 using 600:1 test compound to doxorubicin ratio after 48 hrs by MTT-based checkerboard microplate method; format: functional; in short: as §4
[30] = Synergistic cytotoxicity against mouse L5178 cells assessed as combination index at ED75 using 600:1 test compound to doxorubicin ratio after 48 hrs by MTT-based checkerboard microplate method; format: functional; in short: as §4
[31] = Synergistic cytotoxicity against mouse L5178 cells assessed as combination index at ED90 using 600:1 test compound to doxorubicin ratio after 48 hrs by MTT-based checkerboard microplate method; format: functional; in short: as §4

| Compound | IC50 [1] | IC50 [2] | inhibition at 10 min, 2 µM (ABCB1 (P-glycoprotein) [3]) | inhibition at 10 min, 20 µM (ABCB1 (P-glycoprotein) [4]) | CI [5] | CI [6] | CI [7] | CI [8] | CI [9] | CI [10] | CI [11] | CI [12] | CI [13] | CI [23] | CI [24] | CI [25] | CI [26] | CI [27] | CI [28] | CI [29] | also measured |
| --- | --- | --- | --- | --- | --- | --- | --- | --- | --- | --- | --- | --- | --- | --- | --- | --- | --- | --- | --- | --- | --- |
| CO/N=C1\C=C2[C@H](CC[C@]3(C)[C@@H]([C@@]4(C)OC(C)(C)O[C@@H]4CCC(C)(C)O)CC[C@@]23O)[C@@]2(C)C[C@@H]3OC(C)(C)O[C@@H]3C[C@@H]12 | 40.9 µM | 55.1 µM | 2.25% | 25.1% | 1.06 | 0.17 | 0.79 | 0.62 | 0.16 | 0.16 | 0.19 | 0.21 | 0.24 | 0.29 | 0.39 | 0.52 | 0.82 | 0.8 | 0.83 | 0.93 | IC50 (HeLa): > 30 µM; IC50 (SiHa): > 30 µM; IC50 (MDA-MB-231): > 30 µM; IC50 (MCF7): > 30 µM; CI [14]: 0.19; CI [15]: 0.17; CI [16]: 0.16; CI [17]: 1.19; CI [18]: 1.14; CI [19]: 1.13; CI [20]: 0.99; CI [21]: 1.06; CI [22]: 1.19; CI [30]: 0.9; CI [31]: 0.91 |
| CC(C)(O)CC[C@H]1OC(C)(C)O[C@]1(C)[C@H]1CC=C2C3=C/C(=N\O)[C@@H]4C[C@H]5OC(C)(C)O[C@H]5C[C@]4(C)[C@H]3CC[C@@]21C | 20.9 µM | 24.6 µM | 10.6% | 83% | 0.8 | 0.26 | 0.79 | 0.78 | 0.16 | 0.12 | 0.25 | 0.19 | 0.16 | 0.34 | 0.29 | 0.27 | 1.18 | 1.11 | 1.04 | 1.1 | CI [30]: 1.11; CI [31]: 1.13 |
| CC(C)(O)CC[C@H]1OC(C)(C)O[C@]1(C)[C@H]1CC[C@@]2(O)C3=CC(=O)[C@@H]4C[C@H]5OC(C)(C)O[C@H]5C[C@]4(C)[C@H]3CC[C@]12C | 110 µM | 97.7 µM | 2.54% | 20.9% |  |  |  |  |  |  |  |  |  |  |  |  |  |  |  |  |  |
| CC(C)(O)CC[C@H]1OC(C)(C)O[C@]1(C)[C@H]1CC=C2C3=C/C(=N/O)[C@@H]4C[C@H]5OC(C)(C)O[C@H]5C[C@]4(C)[C@H]3CC[C@@]21C | 34.2 µM | 28.4 µM | 7.15% | 81.1% | 0.98 | 0.98 | 0.76 | 0.61 | 0.25 | 0.27 | 0.32 | 0.25 | 0.2 | 0.42 | 0.34 | 0.28 | 1.14 | 1.17 | 1.25 | 1.01 | CI [30]: 0.94; CI [31]: 0.91 |
| C=CCO/N=C1\C=C2[C@H](CC[C@]3(C)[C@@H]([C@@]4(C)OC(C)(C)O[C@@H]4CCC(C)(C)O)CC[C@@]23O)[C@@]2(C)C[C@@H]3OC(C)(C)O[C@@H]3C[C@@H]12 | 31.5 µM | 51.9 µM | 21% | 89.4% | 1.03 | 0.17 | 0.81 | 0.69 | 0.13 | 0.13 | 0.17 | 0.18 | 0.21 | 0.24 | 0.26 | 0.31 | 1.22 | 1.12 | 1.11 | 1.19 | IC50 (HeLa): 15.6 µM; IC50 (SiHa): 25.5 µM; IC50 (MDA-MB-231): 21.4 µM; IC50 (MCF7): 13.6 µM; CI [17]: 1.95; CI [18]: 1.28; CI [19]: 0.89; CI [20]: 1.35; CI [21]: 1.27; CI [22]: 1.27; CI [30]: 1.08; CI [31]: 1.05 |
| COc1cccc2c1C(=O)c1c(O)c3c(c(O)c1C2=O)C[C@@](O)(C(=O)CO)C[C@@H]3O[C@H]1C[C@H](N)[C@H](O)[C@H](C)O1 [DOXORUBICIN] | 0.08 µM | 4.49 µM |  |  |  |  |  |  |  |  |  |  |  |  |  |  |  |  |  |  |  |
